A value given as a limit tells only on which side of the number the result lay.

One assay relates to Human alphaherpesvirus 2. Put plainly: Inhibition of viral cytopathic effect in infected human foreskin fibroblast cell monolayers of HSV-2 MS […] by 50%. In kind it is functional, organism-based. In general terms: Damage to the host cells serves as the signal in cytopathic effect assays.
For assay [1], the system named is Human alphaherpesvirus 1. The assay can be described thus: Inhibition of plaque formation in monolayers of HSV-1 KOS Vero cells by 50%. The format is functional, organism-based. Particulars: Human alphaherpesvirus 1, Vero. In short, it runs like this:
(§1)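 Vero cells in DMEM with 5% FBS, seeded 1 day ahead, infected with ~100 PFU/well (KOS, TK+; KOSSB, TK−) for 1 h at 37 °C. Inoculum replaced with drug dilutions in duplicate: first 25, 10, 5, 1 µg/mL (KOS) or 50, 25, 10, 1 µg/mL (KOSSB), then 1:2 series. After 48 h at 37 °C, methanol fixation and Giemsa staining. EC50 from plaque counts versus no-drug controls.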

The test system of assay [2] is Human alphaherpesvirus 1. Put plainly: Inhibition of plaque formation in monolayers of HSV-1 KOSSB(TK-) Vero cells by 50%. The format is functional, organism-based. Particulars: Human alphaherpesvirus 1, Vero. In short, it runs like this: as §1
Assay [3] deals with Human betaherpesvirus 5 (HCMV). Put plainly: Inhibition of viral cytopathic effect in infected human foreskin fibroblast cell in monolayers of HCMV AD-169 by 50%.
Assay [4] deals with Human alphaherpesvirus 1. The assay can be described thus: Inhibition of plaque formation in monolayers of HSV-1 E-377 Vero cells by 50%. In kind it is functional, organism-based. Particulars: Human alphaherpesvirus 1, Vero.
The test system of a further assay is Human alphaherpesvirus 3. The assay can be described thus: Inhibition of viral cytopathic effect in infected human foreskin fibroblast cell in monolayers of VZV Ellen […] by 50%. The format is functional, organism-based.
Assay [5] has as its system Human alphaherpesvirus 1. Put plainly: Inhibition of plaque formation in monolayers of HSV-1 E-377 (TK+) Vero cells by 50%. Particulars: Human alphaherpesvirus 1, Vero. In kind it is functional, organism-based.
Assay [6] deals with Human alphaherpesvirus 1. Put plainly: Inhibition of plaque formation in monolayers of HSV-1 KOS (TK+) Vero cells by 50%. In kind it is functional, organism-based. Particulars: Human alphaherpesvirus 1, Vero. An outline of the steps:
as §1

Assay [7] has as its system Human alphaherpesvirus 1. The assay can be described thus: Inhibition of plaque formation in monolayers of HSV-1 E-377(TK+) Vero cells by 50%. In kind it is functional, organism-based. Particulars: Human alphaherpesvirus 1, Vero.
Assay [8] has as its system Human alphaherpesvirus 1. The assay can be described thus: Inhibition of plaque formation in monolayers of HSV-1 KOS (TK+)Vero cells by 50%. The format is functional, organism-based. Particulars: Human alphaherpesvirus 1, Vero. In short, it runs like this:
as §1

Assay [9] deals with Human betaherpesvirus 5 (HCMV). Put plainly: Inhibition of viral cytopathic effect in infected human foreskin fibroblast cell in monolayers of HCMV AD-169 by 50%. The source holds these as a separate data set.

One may read the EC50 as the concentration needed to bring the measured effect to its halfway point. High values mean lower potency in that assay, low ones higher potency in that assay. Regarding `N#CNC(CCl)c1cn([C@H]2C[C@H](O)[C@@H](CO)O2)c(=O)[nH]c1=O` (stereo partly drawn), the EC50 in the assay on Human alphaherpesvirus 2 is 105 µM; with Human alphaherpesvirus 1 [1], 37.5 µM; in the assay with Human alphaherpesvirus 1 [2], > 150 µM; in [3] it was 274 µM; in the assay with Human alphaherpesvirus 1 [4], 210 µM; in the assay with Human alphaherpesvirus 3 it was 31.5 µM.

As for `[N-]=[N+]=NCC(O)c1cn([C@H]2C[C@H](O)[C@@H](CO)O2)c(=O)[nH]c1=O` (stereo partly drawn), the EC50 is > 322 µM in the assay on Human alphaherpesvirus 2; > 80 µM in the assay on Human alphaherpesvirus 1 [1]; > 161 µM with Human alphaherpesvirus 1 [2]; > 322 µM in [3]; > 322 µM in the assay on Human alphaherpesvirus 1 [4]; > 322 µM in the assay on Human alphaherpesvirus 3.

Turning to `COC(CN=[N+]=[N-])c1cn([C@H]2C[C@H](O)[C@@H](CO)O2)c(=O)[nH]c1=O` (stereo partly drawn), the 50% effective concentration (EC50) was > 300 µM with Human alphaherpesvirus 2; > 75 µM in the assay on Human alphaherpesvirus 1 [1]; > 150 µM with Human alphaherpesvirus 1 [2]; > 300 µM in assay [3]; > 300 µM with Human alphaherpesvirus 1 [4]; > 300 µM with Human alphaherpesvirus 3.

Turning to `N#CNC(CI)c1cn([C@H]2C[C@H](O)[C@@H](CO)O2)c(=O)[nH]c1=O` (stereo partly drawn), the EC50 in the assay on Human alphaherpesvirus 1 [5] is 9.4 µM; in the assay on Human alphaherpesvirus 2 it was 77.8 µM; in the assay on Human alphaherpesvirus 1 [2] it was 15.3 µM; in assay [3] it was > 236 µM; in the assay with Human alphaherpesvirus 1 [6] it was 1.6 µM; in the assay with Human alphaherpesvirus 3 it was 14.6 µM.

As to `N#CNC(CBr)c1cn([C@H]2C[C@H](O)[C@@H](CO)O2)c(=O)[nH]c1=O` (stereo partly drawn), the EC50 was 87.7 µM in the assay on Human alphaherpesvirus 2; 42.5 µM in the assay on Human alphaherpesvirus 1 [7]; > 133 µM with Human alphaherpesvirus 1 [2]; > 266 µM in assay [3]; 6.6 µM with Human alphaherpesvirus 1 [8]; 20.7 µM with Human alphaherpesvirus 3.

Regarding `N#CNC(CBr)c1cn(C2O[C@H](CO)[C@@H](O)[C@@H]2O)c(=O)[nH]c1=O` (stereo partly drawn), the 50% effective concentration (EC50) in the assay with Human alphaherpesvirus 2 was > 256 µM; with Human alphaherpesvirus 1 [1], 62.5 µM; in the assay on Human alphaherpesvirus 1 [2], > 125 µM; in assay [3], > 256 µM; in the assay with Human alphaherpesvirus 1 [4] it was > 256 µM; in the assay with Human alphaherpesvirus 3, 32 µM.

As to `N#CNC(CI)c1cn(C2O[C@H](CO)[C@@H](O)[C@@H]2O)c(=O)[nH]c1=O` (stereo partly drawn), the EC50 with Human alphaherpesvirus 2 is > 228 µM; in the assay with Human alphaherpesvirus 1 [1], 22.8 µM; with Human alphaherpesvirus 1 [2], > 114 µM; in [3] it was > 228 µM; in the assay with Human alphaherpesvirus 1 [4] it was > 228 µM; in the assay on Human alphaherpesvirus 3 it was 11.4 µM.

In the case of `Nc1nc2c(ncn2COCCO)c(=O)[nH]1` [ACYCLOVIR], the EC50 in the assay on Human alphaherpesvirus 2 stood at 6.2 µM; with Human alphaherpesvirus 1 [1], 2.2 µM; with Human alphaherpesvirus 1 [2] it was 178 µM; in the assay on Human alphaherpesvirus 1 [4], 4.4 µM.

Regarding `O=c1[nH]c(=O)n([C@H]2C[C@H](O)[C@@H](CO)O2)cc1/C=C/Br` [BRIVUDINE], the EC50 is 1.5 µM with Human alphaherpesvirus 1 [1]; > 150 µM in the assay with Human alphaherpesvirus 1 [2]; > 150 µM in assay [3]; 2.7 µM in the assay with Human alphaherpesvirus 1 [4]; 0.003 µM in the assay on Human alphaherpesvirus 3.

On to `CCc1cn([C@H]2C[C@H](O)[C@@H](CO)O2)c(=O)[nH]c1=O` [EDOXUDINE], for which the EC50 was 58.5 µM in the assay on Human alphaherpesvirus 2; 19.5 µM with Human alphaherpesvirus 1 [1]; > 780 µM in the assay on Human alphaherpesvirus 1 [2]; > 390 µM in [9]; 42.9 µM in the assay on Human alphaherpesvirus 1 [4]; 32.7 µM with Human alphaherpesvirus 3.

As for `Nc1nc2c(ncn2COC(CO)CO)c(=O)[nH]1` [GANCICLOVIR], in assay [3], the EC50 worked out at 0.23 µM.

The record behind these values is ChEMBL document CHEMBL1134633, “Synthesis and antiviral activity of novel 5-(1-cyanamido-2-haloethyl) and 5-(1-hydroxy(or methoxy)-2-azidoethyl) analogues of uracil nucleosides” (J Med Chem, 2001).
